Screens from PubChem.
Only a selection was taken, and hits are over-represented in it overall.
G6PDH CS: L. mesenteroides G6PDH inhibition counter-screen; Purified L. mesenteroides G6PDH, diaphorase/resazurin coupled fluorescence, 45 min; inhibition, % at 5 µM; hit rate 0.12% among 200,000; AID 1020
Diaphorase act: diaphorase activation or chemical reduction counter-screen | Diaphorase/resazurin coupled assay, resorufin fluorescence, 16 min; stronger effect = higher value; 1 = vehicle wells, 0 = NADH-free wells | activation factor at 20 µM | hit rate 0.005% among 190,000 | AID 1229;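 active = diaphorase activity raised at least twofold by the compound at 20 µM; inactive = activation factor below 2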
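Test system: Clostridium kluyveri diaphorase, purified enzyme; input: enzyme 0.07 U/mL final; buffer or medium: 50 mM HEPES pH 7.4 with 4.542 mM MgCl2, 0.005% Tween 20; also added: 0.114 mM NADH and 0.1 mM resazurin, final amounts; schedule: 16 min enzyme reaction, ambient temperature; technique: fluorescence of resorufin, 544 nm excitation, 590 nm emission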
PfGluPho inh: PfG6PD (Plasmodium falciparum) enzyme inhibition | PfGluPho enzyme, NADPH resazurin-diaphorase fluorescence | inhibition, % at 20 µM | hit rate 0.78% among 350,000 | AID 504690;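 active = inhibition reaching at least a set limit at 20 µM in the primary screen, cut at about 59% in these data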;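 note: 0% = DMSO wells with substrate and 100% = DMSO wells lacking glucose-6-phosphate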
DTT redox prof: compounds producing H2O2 with reducing agent – biochemical, NIH compound library profiling, artefact control for MLSCN library redox annotation, primary screen. DTT-dependent redox cycling H2O2, phenol red/HRP absorbance; 100% = 100 µM peroxide control, 0% = buffer. activation, % at 10 µM. hit rate 0.03% among 200,000;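 active = activation of at least 50% relative to the plate's high and low controls in the primary single-dose screen; inactive = activation below 50%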;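 note: compound incubated with DTT at 0.8 mM final as the reducing agent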
Diaphorase inh: inhibits diaphorase or chemically oxidizes, flagging diaphorase assay artifacts; hit rate 0.69% among 190,000; inhibition, % at 20 µM; AID 1217; diaphorase resazurin-to-resorufin fluorescence, NADH, 16 min; bacterial (C. kluyveri) enzyme, not human;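 active = primary screen inhibition at 20 µM above a set limit, cut at about 50% in these data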;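 note: plate controls were DMSO with full reaction for no effect and wells lacking NADH for full effect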
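Test system: diaphorase enzyme from Clostridium kluyveri; amount: diaphorase at 0.14 U/mL in enzyme working solution; detection: fluorescence of resorufin formed from resazurin, Ex 544/Em 590 nm; times: reaction incubation of 16 min at room temperature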
L major viab: reduces viability of Leishmania major promastigotes | resazurin fluorescence viability | inhibition, % at 10 µM | hit rate 9% among 200,000 | AID 1063;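 note: promastigotes grown with compound for 44 hours at 28 °C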
Numbers without * were called inactive; / = no result given. Cut-off read from the data, not from the text of the source, unless noted: active = inhibition above about 50%; inactive = the rest.

SMILES | G6PDH CS | Diaphorase act | PfGluPho inh | DTT redox prof | Diaphorase inh | L major viab
Fc1ccccc1-c1nc(NCc2ccccc2)c2ccccc2n1 | / | / | -8 | / | / | /
C#CCOCCOCCOCCNc1nc(N2CCN(C(=O)[C@H](CCCCN)n3cc([C@@H](N)C(C)CC)nn3)CC2)nc(N2CCN(C(=O)[C@H](Cc3cc4ccccc4[nH]3)n3cc([C@@H](N)CC(C)C)nn3)CC2)n1 (stereo not given in full) | -10 | 1.7 | 60* | -1 | -67 | -3
COCCCNc1cc(C)nc2ccccc12 | 14 | 1 | -2 | 2 | 0 | -5
O=C1c2ccccc2C(=O)N1/N=C/c1ccc(O)c(O)c1 | 12 | 0.5 | -23 | -1 | 52* | -5
Cc1cc2nc(-c3ccc(SCC(=O)N4CCN(C(=O)c5ccco5)CC4)nc3)[nH]c2cc1C | -67 | 1 | 15 | 3 | 1 | 17
Cc1cc(=O)n2[nH]cc(-c3ccccc3)c2n1 | / | / | -11 | / | / | /
COC(=O)C1C(=O)NC(SC)=C(C#N)C1c1ccccc1F (stereo not given) | 10 | 1.1 | -3 | 2 | -10 | 82*
CCOC(=O)c1c(C)[nH]c(C(=O)COC(=O)c2ccc(F)c(S(=O)(=O)N3CCOCC3)c2)c1C | -46 | 1 | -21 | 1 | 0 | -3
CCNc1nc2c(c(=O)[nH]c(=O)n2C)n1CC(C)C | 7 | 0.9 | -38 | -1 | 13 | -8
Cc1cccn2cc(CCNC(=O)Cc3cccs3)nc12 | / | / | 11 | / | / | /
Cc1oc(-c2cccc(F)c2)nc1CN(Cc1ccccc1)C[C@@H]1CCC(=O)N1 | 8 | 1 | 8 | 0 | 0 | 59*
COc1ccc(/C=C2\SC(=S)N(CCC(=O)Nc3cccc(O)c3)C2=O)cc1 | / | / | -11 | / | / | /
O=[N+]([O-])c1ccc(OCCN2CCCCCC2)cc1 | -3 | 1 | -8 | 0 | -3 | 13
COc1cc2nc(NCCCN3CCN(C)CC3)n3nc(-c4ccccc4)nc3c2cc1OC | 18 | 1.3 | 15 | 1 | -31 | 101*
C=CCN(Cc1ccc(Cl)s1)C(=O)c1ccc(F)c(S(=O)(=O)N2CCOCC2)c1 | / | / | 13 | / | / | /
C/C(=N\Nc1ccc(C)c(Cl)c1)c1ccncc1 | / | / | 46 | / | / | /
COc1cc2c(cc1NC(=O)CSc1nnc(Cc3cccs3)n1Cc1ccco1)oc1ccccc12 | 3 | 0.8 | 18 | 1 | 21 | 91*
CCCc1sc(N/N=C/c2ccccn2)nc1-c1ccc(F)cc1 | 1 | 0.9 | 25 | 2 | 15 | 96*
CCCc1nc2ccc(NC(=O)c3cccs3)cc2c(=O)n1Cc1ccccc1Cl | -7 | 0.8 | 13 | 0 | 20 | 50*
COc1ccc(CCn2c(Br)nc3c2c(=O)[nH]c(=O)n3C)cc1 | -5 | 1.1 | -4 | 1 | -11 | 91*
CC(=O)Nc1ccc(-c2cc(NC(C)=O)n(-c3ccccc3)n2)cc1 | 3 | 1.2 | 1 | 2 | -16 | -1
O=S(=O)(c1ccc(Cl)cc1)N1CCC(O)(CN2CCN(Cc3ccccc3)CC2)CC1 | 1 | 1 | 6 | -1 | 1 | 100*
Cc1ccc(NC(=S)Nc2cccc3cnccc23)c(C)c1 | 16 | 0.4 | 21 | 0 | 59* | 19
CC1=C(C(=O)OCc2ccccc2)C(c2cccc([N+](=O)[O-])c2)NC(=O)N1C (stereo not given) | / | / | -3 | / | / | /
Cc1noc(NS(=O)(=O)c2ccc(NC(=O)CSc3nc4ccccc4[nH]3)cc2)c1C | 0 | 0.9 | -25 | 1 | 10 | -7
SMILES | G6PDH CS | Diaphorase act | PfGluPho inh | DTT redox prof | Diaphorase inh | L major viab
CCOc1cc(N2CCOCC2)c(OCC)cc1NC(=O)c1cc(S(=O)(=O)N2CCOCC2)ccc1F | / | / | 38 | / | / | /
COc1cc(CNC(C)(C)CO)ccc1OCC(=O)Nc1ccc(Br)cc1 | 4 | 0.9 | -16 | -2 | 6 | 101*
O=S1(=O)N[C@H](c2ccccc2)C[C@H](c2ccc(C(F)(F)F)cc2)O1 | / | / | 10 | / | / | /
Cc1oncc1-c1csc(-c2ccccc2)n1 | -3 | 0.8 | 9 | -1 | 17 | 0
CCc1ccccc1NC(=O)C(CC)Sc1nc2cc3c(cc2c(=O)n1Cc1ccco1)OCO3 (stereo not given) | -13 | 0.8 | -12 | 1 | 20 | 100*
CN1/C(=C\C=[N+](C)c2ccccc2)C(C)(C)c2ccccc21 | 7 | 0.9 | 5 | 2 | 12 | 100*
OCC1(Cc2ccccc2)CCCN(Cc2cnn(-c3ccccc3)c2)C1 (stereo not given) | 3 | 0.9 | 9 | -1 | 10 | 89*
N#Cc1ccccc1/C=N/Nc1nc(-c2ccccc2)c2cc(Cl)ccc2n1 | 5 | 0.8 | 15 | -7 | 20 | 3
Cc1ccc(C(C)C)c(OCc2nn(CC(=O)c3ccc(OC(F)F)cc3)c3[n+]2CCCCC3)c1 | 4 | 1.6 | 1 | -1 | -65 | 99*
CCOc1ccc(CNC(=O)c2ccc(Sc3ccc(Cl)cc3)c(NC(C)=O)c2)cc1 | 2 | 0.8 | -17 | 0 | 19 | 95*
O=C(NCCCN1CCOCC1)c1cc2c(s1)CSC2 | 10 | 1 | 6 | -1 | -3 | 80*
CC(=O)N1/C(=C/c2ccc(N(C)C)cc2)C(=O)c2ccccc21 | 2 | 0.7 | 10 | -1 | 26 | 100*
CN1/C(=C\C(=O)COC(=O)c2ccc([N+](=O)[O-])o2)C(C)(C)c2ccccc21 | 3 | 0.8 | 5 | 1 | 24 | 81*
CCOCCOC(=O)c1ccc(-n2cncn2)nc1 | 13 | 0.9 | -20 | 0 | 7 | -3
CCOc1cc(CNCCO)cc(Br)c1OCc1cccs1 | -4 | 1 | 2 | -4 | -2 | 100*
CCN(CC(=O)Nc1ccc(NC(C)=O)cc1)C(=O)/C=C/c1ccc([N+](=O)[O-])cc1 | / | / | 0 | / | / | /
CCOc1ccccc1NC(=O)CSc1nncc2ccccc12 | / | / | 0 | / | / | /
O=C(NCCCn1ccnc1)C(=O)NCC1OCCN1S(=O)(=O)c1ccc(Cl)cc1 (stereo not given) | 14 | 1.1 | 5 | 1 | -11 | -2
Cc1ccc(C2C3=C(CC(C)(C)CC3=O)N=C3c4ccccc4C(=O)C32)cc1 (stereo not given) | 3 | 0.8 | 51 | 1 | 20 | 99*
COc1ccc(NC(=O)c2oc3ccccc3c2NC(=O)c2ccc3c(c2)OCO3)cc1 | -58 | 0.8 | 1 | -1 | 16 | 100*
CCn1cc(C2=NOC(C(=O)Nc3ccc4c(c3)OCO4)C2)c(C)n1 (stereo not given) | 1 | 0.9 | 4 | -1 | 12 | 57*
COc1ccccc1N1C(=O)CC(Sc2n[nH]c(-c3cccc(C)c3)n2)C1=O (stereo not given) | -3 | 0.8 | 4 | 0 | 18 | -7
